In brackets after ≈: the same amount, converted by molar mass.
Assays:
Staphylococcus aureus [1] = test: Antimicrobial activity against Staphylococcus aureus MRSA08-12 in peritonitis mouse model assessed as mortality of host at 10 mg/kg, iv as single dose relative to control; assay type: functional
Procedure, shortened: (§1)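 Outbred KM mice (20–25 g) infected i.p. with a 90–100% lethal dose (5 × 10^7 CFU/mL) in 0.5 mL brain heart infusion broth with 5% mucin. Single i.v. dose of 1.25–20 mg/kg in 20% DMSO, 0.1 mL. Ten mice per dose; daily monitoring for 14 days; ED50 from cumulative mortality by Bliss's method.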

Staphylococcus aureus [2] = test: Antimicrobial activity against Staphylococcus aureus MRSA08-12 in peritonitis mouse model assessed as mortality of host at 2.5 mg/kg, iv as single dose relative to control; assay type: functional
Procedure, shortened: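 KM outbred mice (20–25 g) inoculated intraperitoneally with a 90-to-100%-lethal dose (5 × 10^7 CFU/mL) of MRSA08-12 in 0.5 mL brain heart infusion broth with 5% mucin. Single i.v. dose in 20% DMSO, 0.1 mL; doses 1.25–20 mg/kg, 10 mice per dose. Cumulative mortality tracked daily for 14 days; ED50 by Bliss's method.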

Staphylococcus aureus [3] = test: Antimicrobial activity against Staphylococcus aureus MRSA08-12 in peritonitis mouse model assessed as mortality of host at 1.25 mg/kg, iv as single dose relative to control; assay type: functional; procedure, shortened: as §1
[4] = Fraction unbound in CD1 mouse plasma at 2 uM by equilibrium dialysis; assay type: ADME, cell-free
Procedure, shortened: (§2)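 Pooled CD-1 mouse plasma spiked to 2 µM final, equilibrium dialysis in triplicate against 100 mM PBS pH 7.4, 4 h at 37 °C with rotation; matrix-matched samples acetonitrile-precipitated, LC-MS/MS with internal standards. Unbound = free/total ×100; recovery = (free+total)/pre-dialysis ×100.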

[5] = Protein binding in CD1 mouse plasma at 2 uM by equilibrium dialysis; assay type: ADME, cell-free; conditions: read-out: PPB (converted)
[6] = Drug recovery in CD1 mouse plasma at 2 uM by equilibrium dialysis; assay type: ADME, cell-free; conditions: read-out: Drug recovery; procedure, shortened: as §2
Mus musculus [7] = test: Acute toxicity in KM mouse assessed as skin abnormality at 250 mg/kg, iv measured for 14 days by necropsy; assay type: organism-based; parameters: dose 250 mg/kg, route intravenous; conditions: in vivo, 336 h
Procedure, shortened: (§3)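 Outbred KM mice (SPF, 20–25 g; nine male, ten female) given a single tail-vein injection of 100 or 250 mg/kg in PBS pH 6.5 with 20% DMSO over about 60 s. Behaviour, weight, coat colour, anal temperature, food and water intake, and urine and stool weight followed for 14 days. On day 14, gross necropsy of skin, lungs, heart, liver, kidneys and spleen.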

Mus musculus [8] = test: Acute toxicity in KM mouse assessed as liver abnormality at 250 mg/kg, iv measured for 14 days by necropsy; assay type: organism-based; parameters: dose 250 mg/kg, route intravenous; conditions: in vivo, 336 h; procedure, shortened: as §3
Mus musculus [9] = test: Acute toxicity in KM mouse assessed as spleen abnormality at 250 mg/kg, iv measured for 14 days by necropsy; assay type: organism-based; parameters: dose 250 mg/kg, route intravenous; conditions: in vivo, 336 h; procedure, shortened: as §3
[10] = Acute toxicity in iv dosed KM mouse measured for 14 days; assay type: organism-based; conditions: in vivo
Procedure, shortened: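 Outbred KM mice (SPF, 20–25 g; nine male, ten female) given a single tail-vein i.v. dose of 100 or 250 mg/kg, formulated in PBS pH 6.5 containing 20% DMSO. Behaviour, weight, coat, anal temperature, food and water intake, and excreta monitored daily for 14 days, then necropsy.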

Staphylococcus aureus [11] = test: Antimicrobial activity against methicillin-resistant Staphylococcus aureus after 24 hrs by broth microdilution method; assay type: functional
Procedure, shortened: (§4)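 Broth microdilution following NCCLS M7-A4, using ATCC strains and clinical isolates from a provincial hospital.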

Escherichia coli [12] = test: Antimicrobial activity against Escherichia coli isolate 1 after 24 hrs by broth microdilution method; assay type: functional; conditions: isolate 1, 24 h
Procedure, shortened: (§5)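 Broth microdilution following NCCLS M7-A4; ATCC strains and clinical isolates from a provincial hospital.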

Escherichia coli [13] = test: Antimicrobial activity against Escherichia coli isolate 2 after 24 hrs by broth microdilution method; assay type: functional; conditions: isolate 2, 24 h; procedure, shortened: as §5
Staphylococcus aureus [14] = test: Antimicrobial activity against Staphylococcus aureus OXFORD after 24 hrs by broth microdilution method; assay type: functional; procedure, shortened: as §4
Enterococcus faecalis = test: Antimicrobial activity against Enterococcus faecalis Isolate 1 after 24 hrs by broth microdilution method; assay type: functional; conditions: Isolate 1, 24 h; procedure, shortened: as §5
Enterococcus faecium = test: Antimicrobial activity against Enterococcus faecium X7501 after 24 hrs by broth microdilution method; assay type: functional; conditions: X7501, 24 h; procedure, shortened: as §5
Streptococcus pyogenes [15] = test: Antimicrobial activity against Streptococcus pyogenes 1307006P after 24 hrs by broth microdilution method; assay type: functional; procedure, shortened: as §5
Streptococcus pyogenes [16] = test: Antimicrobial activity against Streptococcus pyogenes 1308007P after 24 hrs by broth microdilution method; assay type: functional; procedure, shortened: as §5
Staphylococcus aureus [17] = test: Antimicrobial activity against Staphylococcus aureus ATCC 29213 after 24 hrs by broth microdilution method; assay type: functional; conditions: ATCC 29213, 24 h; procedure, shortened: as §5
Staphylococcus aureus [18] = test: Antimicrobial activity against Staphylococcus aureus isolate Ealing 23 after 24 hrs by broth microdilution method; assay type: functional; conditions: isolate Ealing 23, 24 h; procedure, shortened: as §4
Staphylococcus aureus [19] = test: Antimicrobial activity against Staphylococcus aureus isolate F89 after 24 hrs by broth microdilution method; assay type: functional; conditions: isolate F89, 24 h; procedure, shortened: as §5
Staphylococcus aureus [20] = test: Antimicrobial activity against Staphylococcus aureus isolate MILES HALL after 24 hrs by broth microdilution method; assay type: functional; procedure, shortened: as §4
Staphylococcus aureus [21] = test: Antimicrobial activity against Staphylococcus aureus isolate RUSSELL after 24 hrs by broth microdilution method; assay type: functional; procedure, shortened: as §4
Staphylococcus aureus [22] = test: Antimicrobial activity against Staphylococcus aureus isolate CL 1033 after 24 hrs by broth microdilution method; assay type: functional; conditions: isolate CL 1033, 24 h; procedure, shortened: as §5
Staphylococcus aureus [23] = test: Antimicrobial activity against Staphylococcus aureus isolate CL 938 after 24 hrs by broth microdilution method; assay type: functional; conditions: isolate CL 938, 24 h; procedure, shortened: as §5
Staphylococcus aureus [24] = test: Antimicrobial activity against Staphylococcus aureus isolate NEQAS 4026 after 24 hrs by broth microdilution method; assay type: functional; conditions: isolate NEQAS 4026, 24 h; procedure, shortened: as §5
Staphylococcus aureus [25] = test: Antimicrobial activity against Staphylococcus aureus isolate OGA833 after 24 hrs by broth microdilution method; assay type: functional; conditions: isolate OGA833, 24 h; procedure, shortened: as §5
Staphylococcus aureus [26] = test: Antimicrobial activity against Staphylococcus aureus isolate PAV 5 after 24 hrs by broth microdilution method; assay type: functional; conditions: isolate PAV 5, 24 h; procedure, shortened: as §5
Staphylococcus aureus [27] = test: Antimicrobial activity against Staphylococcus aureus isolate RN1030 after 24 hrs by broth microdilution method; assay type: functional; conditions: isolate RN1030, 24 h; procedure, shortened: as §4
Staphylococcus aureus [28] = test: Antimicrobial activity against Staphylococcus aureus isolate 929035 after 24 hrs by broth microdilution method; assay type: functional; conditions: isolate 929035, 24 h; procedure, shortened: as §5
Staphylococcus aureus [29] = test: Antimicrobial activity against Staphylococcus aureus isolate 934335 after 24 hrs by broth microdilution method; assay type: functional; conditions: isolate 934335, 24 h; procedure, shortened: as §5
Staphylococcus aureus [30] = test: Antimicrobial activity against Staphylococcus aureus isolate NEQAS 4158 after 24 hrs by broth microdilution method; assay type: functional; conditions: isolate NEQAS 4158, 24 h; procedure, shortened: as §5
[31] = AUC (0 to t) in Sprague-Dawley rat at 5 mg/kg, iv; assay type: ADME, organism-based; parameters: dose 5 mg/kg, route intravenous; conditions: plasma
[32] = AUC (0 to infinity) in Sprague-Dawley rat at 5 mg/kg, iv; assay type: ADME, organism-based; parameters: time infinity, dose 5 mg/kg, route intravenous; conditions: plasma
[33] = Cmax in Sprague-Dawley rat at 25 mg/kg, po; assay type: ADME, organism-based; parameters: dose 25 mg/kg, route oral; conditions: in vivo
[34] = AUC (0 to t) in Sprague-Dawley rat at 25 mg/kg, po; assay type: ADME, organism-based; parameters: dose 25 mg/kg, route oral; conditions: plasma
[35] = Stability of the compound in artificial gastric juice measured every 2 hrs for 12 hrs by HPLC analysis; assay type: ADME; conditions: simulated gi fluid
Staphylococcus aureus [36] = test: Antimicrobial activity against Staphylococcus aureus MRSA08-12 in peritonitis mouse model administered intravenously as single dose; assay type: functional; conditions: MRSA08-12, iv

With CCCC[C@H](CN(O)C=O)C(=O)N1CC=C[C@H]1C(=O)Nc1ccc(F)c[n+]1[O-] the mortality at 10 mg/kg (Staphylococcus aureus [1]) was 30%, the mortality at 2.5 mg/kg (Staphylococcus aureus [2]) was 80% and the mortality at 1.25 mg/kg (Staphylococcus aureus [3]) was 100%. For the same molecule, the fraction unbound at 2 µM [4] was 0.467, the fraction unbound at 2 µM [5] was 0.467 and the recovery at 2 µM [6] was 91.2%. The Activity (Mus musculus [7]) was “Non-toxic”, the Activity (Mus musculus [8]) was “Non-toxic” and the Activity (Mus musculus [9]) was “Non-toxic”. The LD50 at 336 h [10] was over 250 mg/kg, the MIC (Staphylococcus aureus [11]) was 0.5 µg/mL (≈ 1.27 µM) and the MIC (Escherichia coli [12]) was over 64 µg/mL. It also gave an MIC (Escherichia coli [13]) of 64 µg/mL (≈ 162 µM), an MIC (Staphylococcus aureus [14]) of 0.5 µg/mL (≈ 1.27 µM) and an MIC (Enterococcus faecalis) of 4 µg/mL (≈ 10.1 µM). For the same molecule, the MIC (Enterococcus faecium) was 2 µg/mL (≈ 5.07 µM), the MIC (Streptococcus pyogenes [15]) was 2 µg/mL (≈ 5.07 µM) and the MIC (Streptococcus pyogenes [16]) was 2 µg/mL (≈ 5.07 µM). It also gave an MIC (Staphylococcus aureus [17]) of 1 µg/mL (≈ 2.54 µM), an MIC (Staphylococcus aureus [18]) of 0.5 µg/mL (≈ 1.27 µM) and an MIC (Staphylococcus aureus [19]) of 1 µg/mL (≈ 2.54 µM). For the same molecule, the MIC (Staphylococcus aureus [20]) was 0.5 µg/mL (≈ 1.27 µM), the MIC (Staphylococcus aureus [21]) was 0.5 µg/mL (≈ 1.27 µM) and the MIC (Staphylococcus aureus [22]) was 1 µg/mL (≈ 2.54 µM). For the same molecule, the MIC (Staphylococcus aureus [23]) was 1 µg/mL (≈ 2.54 µM), the MIC (Staphylococcus aureus [24]) was 1 µg/mL (≈ 2.54 µM) and the MIC (Staphylococcus aureus [25]) was 0.5 µg/mL (≈ 1.27 µM). The MIC (Staphylococcus aureus [26]) was 1 µg/mL (≈ 2.54 µM), the MIC (Staphylococcus aureus [27]) was 0.5 µg/mL (≈ 1.27 µM) and the MIC (Staphylococcus aureus [28]) was 1 µg/mL (≈ 2.54 µM). The MIC (Staphylococcus aureus [29]) was 0.25 µg/mL (≈ 0.634 µM), the MIC (Staphylococcus aureus [30]) was 1 µg/mL (≈ 2.54 µM) and the AUC(0-t) [31] was 1950 ng·h/mL. It also gave an AUC(0-inf) [32] of 1960 ng·h/mL, a Cmax [33] of 1390 ng/mL and an AUC(0-t) [34] of 3320 ng·h/mL. For the same molecule, the Stability [35] was “Stable” and the ED50 (Staphylococcus aureus [36]) was 6.25 mg/kg.

Reference: ChEMBL document CHEMBL3352487, “Synthesis, antibacterial activity, and biological evaluation of formyl hydroxyamino derivatives as novel potent peptide deformylase inhibitors against drug-resistant bacteria” (Eur J Med Chem, 2014)
